Data as given in ChEMBL document CHEMBL4145644 (J Nat Prod, 2018).

Key:
Acholeplasma laidlawii = test: Antimicrobial activity against Acholeplasma laidlawii KB174 PG8 assessed as zone of inhibition at 1 ug/disc measured after 24 to 48 hrs by paper disc method; format: functional; details: read-out: IZ
Bacillus spizizenii = test: Antimicrobial activity against Bacillus subtilis KB211 ATCC 6633 assessed as zone of inhibition at 1 ug/disc measured after 24 to 48 hrs by paper disc method; format: functional; details: ATCC 6633 KB211, read-out: IZ
In short: (§1)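 Bacteria on nutrient agar (0.5% peptone, 0.5% meat extract, 0.8% agar, pH 7.0), 37 °C, 24 h. Inoculum 0.5% for B. subtilis, E. coli, K. pneumoniae, P. vulgaris; 0.2% for K. rhizophila. 6 mm discs carrying 10 μL compound solution. Zone of inhibition measured.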

Proteus vulgaris = test: Antimicrobial activity against Proteus vulgaris KB127 NBRC 3167 assessed as zone of inhibition at 1 ug/disc measured after 24 to 48 hrs by paper disc method; format: functional; details: read-out: IZ; in short: as §1
Kocuria rhizophila = test: Antimicrobial activity against Kocuria rhizophila KB212 ATCC 9341 assessed as zone of inhibition at 1 ug/disc measured after 24 to 48 hrs by paper disc method; format: functional, Kocuria rhizophila DC2201; details: read-out: IZ; in short: as §1
Staphylococcus aureus = test: Antimicrobial activity against Staphylococcus aureus KB210 ATCC 6538p assessed as zone of inhibition at 1 ug/disc measured after 24 to 48 hrs by paper disc method; format: functional; details: read-out: IZ
In short: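 Nutrient agar (0.5% peptone, 0.5% meat extract, 0.8% agar, pH 7.0) inoculated at 0.2% with S. aureus ATCC 6538p. 6 mm filter discs impregnated with 10 μL compound solution were applied. Plates were incubated at 37 °C for 24 h and inhibition zones were measured.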

Klebsiella pneumoniae = test: Antimicrobial activity against Klebsiella pneumoniae KB214 ATCC 10031 assessed as zone of inhibition at 1 ug/disc measured after 24 to 48 hrs by paper disc method; format: functional; details: read-out: IZ
In short: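 Paper disc diffusion with 6 mm sterile filter discs, each loaded with 10 μL of compound solution and placed on nutrient agar (0.5% peptone, 0.5% meat extract, 0.8% agar, pH 7.0). Plates seeded with 0.5% inoculum and incubated at 37 °C for 24 h. Inhibition zone diameters measured after incubation.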

[1] = tested on: Mycolicibacterium smegmatis; test: Antimicrobial activity against Mycobacterium smegmatis KB42 assessed as zone of inhibition at 1 ug/disc measured after 24 to 48 hrs by paper disc method; format: functional; details: read-out: IZ
Xanthomonas campestris = test: Antimicrobial activity against Xanthomonas campestris pv. oryzae KB88 assessed as zone of inhibition at 1 ug/disc measured after 24 to 48 hrs by paper disc method; format: functional; details: read-out: IZ
In short: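 Paper disc diffusion with 6 mm sterile filter discs, each loaded with 10 μL of compound solution and placed on nutrient agar (0.5% peptone, 0.5% meat extract, 0.8% agar, pH 7.0). Plates seeded with 1.0% inoculum and incubated at 27 °C for 24 h. Inhibition zone diameters measured after incubation.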

Pseudomonas aeruginosa = test: Antimicrobial activity against Pseudomonas aeruginosa KB359 NBRC 12582 assessed as zone of inhibition at 1 ug/disc measured after 24 to 48 hrs by paper disc method; format: functional; details: read-out: IZ
In short: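 Pseudomonas aeruginosa NBRC 12582 on nutrient agar (0.5% peptone, 0.5% meat extract, 0.8% agar, pH 7.0), 1.0% inoculation, 37 °C, 24 h. Discs (6 mm) impregnated with 10 μL compound solution placed on plate. Inhibition zones measured.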

Escherichia coli = test: Antimicrobial activity against Escherichia coli KB213 NIHJ assessed as zone of inhibition at 1 ug/disc measured after 24 to 48 hrs by paper disc method; format: functional; details: read-out: IZ; in short: as §1
Mucor racemosus = test: Antimicrobial activity against Mucor racemosus KF223 assessed as zone of inhibition at 10 ug/disc measured after 24 to 48 hrs by paper disc method; format: functional; details: read-out: IZ
Candida albicans = test: Antimicrobial activity against Candida albicans KF1 ATCC 64548 assessed as zone of inhibition at 10 ug/disc measured after 24 to 48 hrs by paper disc method; format: functional; details: read-out: IZ
Aspergillus niger = test: Antimicrobial activity against Aspergillus niger KF103 ATCC 6275 assessed as zone of inhibition at 10 ug/disc measured after 24 to 48 hrs by paper disc method; format: functional; details: read-out: IZ
Saccharomyces cerevisiae [2] = test: Antimicrobial activity against Saccharomyces cerevisiae BY25929 harboring yrr2/yrs1/pdr1/pdr3 deletion mutant assessed as zone of inhibition at 10 ug/disc measured after 24 to 48 hrs by paper disc method; format: functional; details: read-out: IZ
In short: (§2)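 Paper disc diffusion with 6 mm sterile filter discs, each loaded with 10 μL of compound solution and placed on agar plates. Plates incubated at 27 or 37 °C for 24−48 h, then inhibition zones measured.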

Saccharomyces cerevisiae [3] = test: Antimicrobial activity against Saccharomyces cerevisiae harboring 12genedelta0HSR-iERG6 mutant assessed as zone of inhibition at 10 ug/disc measured after 24 to 48 hrs by paper disc method; format: functional; details: read-out: IZ; in short: as §2
Saccharomyces cerevisiae [4] = test: Antimicrobial activity against Saccharomyces cerevisiae BY4741 assessed as zone of inhibition at 10 ug/disc measured after 24 to 48 hrs by paper disc method; format: functional; details: read-out: IZ
In short: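 S. cerevisiae BY4741 spread on YPD agar (1% yeast extract, 2% peptone, 2% glucose, 1.5% agar) at 1% inoculation. Sterile 6 mm filter discs loaded with 10 μL compound solution were placed on the plates. Plates were incubated at 27 °C for 48 h, then inhibition zones were measured.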

Saccharomyces cerevisiae [5] = test: Antimicrobial activity against Saccharomyces cerevisiae KF237 ATCC 9763 assessed as zone of inhibition at 10 ug/disc measured after 24 to 48 hrs by paper disc method; format: functional; details: read-out: IZ

CC[C@H]1OC(=O)[C@H](C)[C@@H](O[C@H]2C[C@@](C)(OC)[C@@H](O)[C@H](C)O2)[C@H](C)[C@@H](O[C@@H]2O[C@H](C)C[C@H](N(C)C)[C@H]2O)[C@](C)(O)C[C@@H](C)C(=O)[C@H](C)[C@@H](O)[C@]1(C)O [ERYTHROMYCIN]
zone of inhibition at 1 µg/disc (Acholeplasma laidlawii): 28 mm

C[C@@H](O)[C@H]1C(=O)N2C(C(=O)O)=C(S[C@@H]3CN[C@H](C(=O)N(C)C)C3)[C@H](C)[C@H]12
zone of inhibition at 1 µg/disc (Bacillus spizizenii): 24.1 mm | zone of inhibition at 1 µg/disc (Proteus vulgaris): 37.8 mm | zone of inhibition at 1 µg/disc (Kocuria rhizophila): 38 mm | zone of inhibition at 1 µg/disc (Staphylococcus aureus): 35.2 mm | zone of inhibition at 1 µg/disc (Klebsiella pneumoniae): 27 mm | zone of inhibition at 1 µg/disc [1]: 9.5 mm | zone of inhibition at 1 µg/disc (Xanthomonas campestris): 31.6 mm | zone of inhibition at 1 µg/disc (Pseudomonas aeruginosa): 47.3 mm | zone of inhibition at 1 µg/disc (Escherichia coli): 31 mm

C[C@@H]1[C@H](O)[C@@H](C)/C=C/C=C/C=C/C=C/C=C/C=C/C=C/[C@H](O[C@@H]2O[C@H](C)[C@@H](O)[C@H](N)[C@@H]2O)C[C@@H]2O[C@](O)(C[C@@H](O)C[C@@H](O)[C@H](O)CC[C@@H](O)C[C@@H](O)CC(=O)O[C@H]1C)C[C@H](O)[C@H]2C(=O)O [AMPHOTERICIN B]
zone of inhibition at 10 µg/disc (Mucor racemosus): 15.1 mm | zone of inhibition at 10 µg/disc (Candida albicans): 13 mm | zone of inhibition at 10 µg/disc (Aspergillus niger): 16.1 mm | zone of inhibition at 10 µg/disc (Saccharomyces cerevisiae [2]): 11.7 mm | zone of inhibition at 10 µg/disc (Saccharomyces cerevisiae [3]): 9.8 mm | zone of inhibition at 10 µg/disc (Saccharomyces cerevisiae [4]): 8.2 mm | zone of inhibition at 10 µg/disc (Saccharomyces cerevisiae [5]): 14.5 mm
